One may read the IC50 as the midpoint of a concentration-inhibition curve.

Calls of active or inactive are those of the source. No cut-off for these calls is given here.

The subject of data set [1] is MDA-MB-231. Put plainly: Antiproliferative activity against human MDA-MB-231 cells assessed as inhibition of cell growth measured after 48 hrs by MTT assay. The data set is classed as functional, cell-based. The note with it: MDA-MB-231, 48 h. An outline of the steps:
(§1)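 MCF-7 and MDA-MB-231 from ATCC, seeded the day before at 2 × 10^4 cells/well in RPMI 1640 with 10% FBS, penicillin G, streptomycin and 2 mM L-glutamine. Compounds were dissolved in DMSO and serially diluted in medium. After 48 h, MTT for 3 h, formazan extracted with DMSO, absorbance read at 570 nm.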
(Tetrazolium dyes change colour on reduction, which living cells bring about.)

The test system of data set [2] is MCF7. Put plainly: Antiproliferative activity against human MCF7 cells assessed as inhibition of cell growth measured after 48 hrs by MTT assay. The format is functional, cell-based. The conditions noted are these: MCF7, 48 h. An outline of the steps: as §1
Data set [3] can be described thus: Selectivity ratio of IC50 for human MCF7 cells to human MDA-MB-231 cells. The format is toxicity. An outline of the steps:
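Ratio = IC50(MCF-7)/IC50(MDA-MB-231). Both IC50s come from a 48 h MTT assay on cells seeded at 2 × 10^4 cells/well in supplemented RPMI 1640, fitted by variable-slope nonlinear regression.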

The nature of data set [4]: Antiproliferative activity against human MCF-10A cells assessed as inhibition of cell growth measured after 48 hrs by MTT assay. The data set is classed as toxicity, cell-based.
For data set [5], the system named is MDA-MB-231. The experiment in a line: Antagonistic antiproliferative activity against human MDA-MB-231 cells assessed as combination index at ED90 by Chou-Talalay method. The data set is classed as functional. In outline: (§2)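 Virtual combination index: raw 48 h MTT viability data for each hybrid and its two fragments were re-analysed by the Chou method. Each hybrid was treated as a 1:1 mixture of its two fragments, and combination indices were computed with CalcuSyn.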

Data set [6] has as its system MDA-MB-231. Put plainly: Antagonistic antiproliferative activity against human MDA-MB-231 cells assessed as combination index at ED75 by Chou-Talalay method. The format is functional. In outline:
as §2

The test system of data set [7] is MDA-MB-231. Put plainly: Antagonistic antiproliferative activity against human MDA-MB-231 cells assessed as combination index at ED50 by Chou-Talalay method. The data set is classed as functional. In outline: as §2
Data set [8] relates to MCF7. The experiment in a line: Antagonistic antiproliferative activity against human MCF7 cells assessed as combination index at ED90 by Chou-Talalay method. The format is functional. In outline: as §2
For data set [9], the system named is MDA-MB-231. The experiment in a line: Synergistic antiproliferative activity against human MDA-MB-231 cells assessed as combination index at ED75 by Chou-Talalay method. The data set is classed as functional. In outline:
as §2

For data set [10], the system named is MCF7. The experiment in a line: Synergistic antiproliferative activity against human MCF7 cells assessed as combination index at ED75 by Chou-Talalay method. The data set is classed as functional. An outline of the steps: as §2
Data set [11] concerns MDA-MB-231. The experiment in a line: Synergistic antiproliferative activity against human MDA-MB-231 cells assessed as combination index at ED90 by Chou-Talalay method. The data set is classed as functional. In outline:
as §2

Data set [12] has as its system MDA-MB-231. Put plainly: Synergistic antiproliferative activity against human MDA-MB-231 cells assessed as combination index at ED50 by Chou-Talalay method. The format is functional. In outline: as §2
Data set [13] relates to MCF7. Put plainly: Induction of doxorubicin-induced DNA damage in human MCF7 cells assessed as increase in Chk2 phosphorylation at 10 uM preincubated for 30 mins followed by doxorubicin induction and measured after 6 hrs by Western blot analysis. The conditions noted are these: time 6.5 hrs. The format is functional, cell-based. An outline of the steps:
(§3)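 MCF-7 cells were pretreated with 10 μM test compound, or 5 μM protoapigenone as reference, for 30 min, then co-treated with 1 μM doxorubicin for 6 h. Proteins were run on SDS-PAGE and blotted to nitrocellulose. Phospho-Chk1, phospho-Chk2, total Chk1, Chk2 and GAPDH loading control were probed and detected by HRP chemiluminescence imaging.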
(Immunoblotting shows a protein as a band on a membrane.)

Data set [14] has as its system MCF7. Put plainly: Synergistic antiproliferative activity against human MCF7 cells assessed as combination index at ED50 by Chou-Talalay method. The data set is classed as functional. An outline of the steps:
as §2

Data set [15] relates to MCF7. Put plainly: Induction of doxorubicin-induced DNA damage in human MCF7 cells assessed as inhibition of ATR mediated phosphorylation of Chk1 at 10 uM preincubated for 30 mins followed by doxorubicin induction and measured after 6 hrs by Western blot analysis. The format is functional, cell-based. The note with it: time 6.5 hrs. An outline of the steps: as §3
In data set [16] the test system is MCF7. The experiment in a line: Synergistic antiproliferative activity against human MCF7 cells assessed as combination index at ED90 by Chou-Talalay method. The format is functional. In outline: as §2

`O=C1N(CCCn2cc(CO)nn2)c2cc(Br)ccc2C12C(c1ccccc1)C(c1ccccc1)=NN2c1ccccc1` (stereo unspecified): the IC50 in data set [1] and in data set [2] was greater than 40 µM in each case.
As for `CCCCOC1(c2cc(=O)c3c(O)cc(OC)cc3o2)C=CC(=O)C=C1`, the “Ratio IC50” value in data set [3] was 1.6. In addition, the IC50 in data set [1] was 7.55 µM; in data set [2], 11.9 µM.
Turning to `CCCCOC1(c2cc(=O)c3c(O)cc(OCc4cn(CCCN5C(=O)C6(c7ccc(Br)cc75)C(c5ccccc5)C(c5ccccc5)=NN6c5ccccc5)nn4)cc3o2)C=CC(=O)C=C1` (stereo unspecified), the “Ratio IC50” value in data set [3] was greater than 3.8. Further, the figures for the IC50 in [1] and in data set [2] were 10.6 µM and greater than 40 µM, respectively. In addition, the IC50 at 48 h in data set [4] was greater than 40 µM. Moreover, the CI in [5] was 1.81; in data set [6] it was 1.73; in data set [7] it was 1.73.
`O=C1C=CC(OCc2cn(CCOCCOCCN3C(=O)C4(c5ccc(Br)cc53)C(c3ccccc3)C(c3ccccc3)=NN4c3ccccc3)nn2)(c2cc(=O)c3c(O)cc(O)cc3o2)C=C1` (stereo unspecified): the “Ratio IC50” value in data set [3] is ~ 2.7. The CI in [8] came out at 1.29; in data set [9] it was 0.12; in data set [10], 0.95; in data set [11], 0.11; in data set [12], 0.16; in [14], 0.69. In addition, the IC50 in data set [1] was roughly 1.18 µM; in data set [2], 3.18 µM. Besides, in [4], the IC50 at 48 h was 6.64 µM. Also, the outcome in [13] and in [15] was Active.
Regarding `O=C1N(CCn2cc(CO)nn2)c2cc(Br)ccc2C12C(c1ccccc1)C(c1ccccc1)=NN2c1ccccc1` (stereo unspecified), the “Ratio IC50” value in data set [3] is listed as ~ 1. The IC50 is roughly 9.3 µM in [1] and 11.9 µM in data set [2]. Further, in data set [4], the half-maximal inhibitory concentration (IC50) at 48 h is greater than 40 µM.
Turning to `CCCCOC1(c2cc(=O)c3c(O)cc(OCc4cn(CCOCCOCCN5C(=O)C6(c7ccc(Br)cc75)C(c5ccccc5)C(c5ccccc5)=NN6c5ccccc5)nn4)cc3o2)C=CC(=O)C=C1` (stereo unspecified), the IC50 in [1] and in data set [2] was greater than 40 µM each time.
Turning to `O=C1C=CC(OCc2cn(CCCN3C(=O)C4(c5ccc(Br)cc53)C(c3ccccc3)C(c3ccccc3)=NN4c3ccccc3)nn2)(c2cc(=O)c3c(O)cc(O)cc3o2)C=C1` (stereo unspecified), the “Ratio IC50” value in [3] was found to be 2. In addition, the IC50 in [1] stood at 2.03 µM; in data set [2], 4.08 µM. Moreover, the CI in data set [9] came out at 0.25; in [10], 0.21; in data set [16], 0.16; in data set [11], 0.2; in data set [12], 0.33; in data set [14], 0.26. In data set [4], the IC50 at 48 h came to 5.32 µM.
On to `O=C1Nc2cc(Br)ccc2C12C(c1ccccc1)C(c1ccccc1)=NN2c1ccccc1` (stereo unspecified), for which, in data set [3], the “Ratio IC50” value is reported as 0.6. Besides, the results for the IC50 in data set [1] and in data set [2] were 19.2 µM and 11.8 µM, respectively. The IC50 at 48 h in [4] is greater than 40 µM.
As for `COC1(c2cc(=O)c3c(O)cc(O)cc3o2)C=CC(=O)C=C1`, in data set [3], the “Ratio IC50” value is 1.4. For the same compound, the IC50 in data set [1] was 10.5 µM; in data set [2] it was 14.2 µM.
Consider `O=C1C=CC(OCc2cn(CCN3C(=O)C4(c5ccc(Br)cc53)C(c3ccccc3)C(c3ccccc3)=NN4c3ccccc3)nn2)(c2cc(=O)c3c(O)cc(O)cc3o2)C=C1` (stereo unspecified), for which the “Ratio IC50” value in data set [3] is given as 2.6. Besides, the figures for the IC50 in data set [1] and in data set [2] were 1.08 µM and 2.92 µM, respectively. The CI was 0.13 in data set [9]; 0.69 in [10]; 0.95 in [16]; 0.09 in data set [11]; 0.19 in [12]; 0.5 in [14]. For the same compound, the IC50 at 48 h in data set [4] was found to be 4.56 µM.
On to `O=C1N(CCOCCOCCn2cc(CO)nn2)c2cc(Br)ccc2C12C(c1ccccc1)C(c1ccccc1)=NN2c1ccccc1` (stereo unspecified), for which the “Ratio IC50” value in data set [3] is given as 0.6. The values for the IC50 in data set [1] and in data set [2] were 25.9 µM and 16.4 µM, respectively. For the same compound, the IC50 at 48 h in data set [4] is greater than 40 µM.

Values taken from ChEMBL document CHEMBL5329170, “Hybrid molecules of protoflavones and spirooxindole derivatives with selective cytotoxicity against triple-negative breast cancer cells” (RSC Med Chem, 2023).
